Experimental data published in paper PMC7254033 (Saudi Journal of Biological Sciences, 2019).
Converted amounts (≈) assume the structure as drawn. Marks after values point to notes of the source that are not given here.

Assays:
[1] = system: Candida albicans NR-29450; assay: Anti-yeast activity, CLSI M27-A3 microdilution MIC; type: cell-based; settings: NR29450, 48 h, read-out: Antifungal activity Minimal Inhibitory Concentrations, C. albicans
How it was run: (§1)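 Broth microdilution per CLSI M27-A3 in RPMI 1640 with two-fold serial dilutions over ten concentrations, alongside fluconazole reference dilutions. Strains were kept on agar slopes at 4 °C and subcultured for 48 h before each run. Inoculum was standardized at 2.50 × 10^3 cells/mL, with a blank sterility column. Plates were incubated 48 h at 37 °C. MIC was the lowest concentration with no visible turbidity. Tested in triplicate.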

[2] = DPPH radical scavenging activity; settings: 30 mins in the dark, absorbance at 517 nm
How it was run: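 DPPH was made up at 0.02% in methanol ([…]), stored closed away from light and heat. Serial dilutions of test compound were mixed with the DPPH solution to eight final two-fold concentrations, with ascorbic acid treated identically as positive control. Mixtures stood 30 min in the dark at room temperature. Absorbance at 517 nm was read against blank. % scavenging = (Ao − As)/Ao × 100, and IC50 was deduced from it. Triplicate.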

Candida krusei ATCC 6258 = assay: Anti-yeast activity, CLSI M27-A3 microdilution MIC; type: cell-based; settings: for Antifungal activity, folds less than fuconazole: strain not given, fits C. krusei of Table 3
How it was run: as §1

Candida glabrata isolate = assay: Anti-yeast activity, CLSI M27-A3 microdilution MIC; type: cell-based; settings: 48 h, 37 °C
How it was run: as §1

[3] = system: zymosan stimulated human whole blood phagocytes; assay: Oxidative burst assay; type: cell-based; settings: read-out: ROS Inhibition (IC50 µg/mL)
How it was run: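 Diluted human whole blood phagocytes were stimulated with zymosan and intracellular ROS measured by luminol-enhanced chemiluminescence. Test compound was given at three concentrations (1, 10 and 100), with ibuprofen as standard anti-inflammatory drug. IC50 was derived.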

Compound	MIC [1]	DPPH radical scavenging activity IC50 [2]	also measured
CC1(C)CC[C@]2(C(=O)O)CC[C@]3(C)C(=CC[C@@H]4[C@@]5(C)CC[C@H](O)C(C)(C)[C@@H]5CC[C@]43C)[C@@H]2C1 [Compound 5, oleanolic acid]	500 µg/mL (≈ 1090 µM)	˃1000 µg/mL	
C=C(C)[C@@H]1CC[C@]2(C)CC[C@]3(C)[C@H](CC[C@@H]4[C@@]5(C)CC[C@H](O)C(C)(C)[C@@H]5CC[C@]43C)[C@@H]12 [Compound 7, lupeol]	500 µg/mL (≈ 1170 µM)	˃1000 µg/mL	Antifungal activity, folds less than fuconazole (Candida krusei ATCC 6258): 5 folds
C=C(C)[C@@H]1CC[C@]2(C(=O)O)CC[C@]3(C)[C@H](CC[C@@H]4[C@@]5(C)CC[C@H](O)C(C)(C)[C@@H]5CC[C@]43C)[C@@H]12 [Compound 8, betulinic acid]	500 µg/mL (≈ 1090 µM)	˃1000 µg/mL	Antifungal activity, folds less than fuconazole (Candida krusei ATCC 6258): 5 folds
C=C(C)[C@@H]1CC[C@]2(C)CC[C@]3(C)[C@H](CC[C@@H]4[C@@]5(C)CCC(=O)C(C)(C)[C@@H]5CC[C@]43C)[C@@H]12 [Compound 10, lupenone]	500 µg/mL (≈ 1180 µM)	˃1000 µg/mL	
OC(Cn1cncn1)(Cn1cncn1)c1ccc(F)cc1F [Fluconazol, fluconazole, reference compound]			Antifungal activity Minimal Inhibitory Concentrations, C. krusei (Candida krusei ATCC 6258; 48 h, 37 °C): 50 µg/mL; Antifungal activity Minimal Inhibitory Concentrations, C. glabrata (Candida glabrata isolate): 50 µg/mL
CC(C)Cc1ccc(C(C)C(=O)O)cc1 (centres unmarked) [Ibuprofen]			IC50 [3]: 11.2 ± 1.9 µg/mL (≈ 54.3 µM)
O=C1O[C@H]([C@@H](O)CO)C(O)=C1O [Vitamin C, ascorbic acid, reference compound]		3.343 ± 0.271^a µg/mL	
